# Measurements published in ChEMBL document CHEMBL3045298, “Furan-2,5-dimethylene-tethered bis-imidacloprid insecticide conferring high potency” (J Agric Food Chem, 2010).
# Columns and labels:
# Musca domestica [1] = experiment: Insecticidal activity against Musca domestica (house fly) measured after intrathoracic compound injection in presence of cytochrome P450 inhibitor O-propyl O-(2-propynyl) phenylphosphonate; format: functional
# Summary of the method: (§1)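 Houseflies were first pretreated with the P450 inhibitor O-propyl O-(2-propynyl) phenylphosphonate, then dosed by intrathoracic injection. Lethality was scored 24 h after administration, and the 50% lethal dose was determined.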
# [2] = target: T1, Nicotinic acetylcholine receptor alpha 5 subunit (Musca domestica, UniProt A9XFY4); experiment: Displacement of [3H]IMI from Musca domestica (house fly) brain nicotinic acetylcholine receptor
# T1 sequence (A9XFY4 whole entry): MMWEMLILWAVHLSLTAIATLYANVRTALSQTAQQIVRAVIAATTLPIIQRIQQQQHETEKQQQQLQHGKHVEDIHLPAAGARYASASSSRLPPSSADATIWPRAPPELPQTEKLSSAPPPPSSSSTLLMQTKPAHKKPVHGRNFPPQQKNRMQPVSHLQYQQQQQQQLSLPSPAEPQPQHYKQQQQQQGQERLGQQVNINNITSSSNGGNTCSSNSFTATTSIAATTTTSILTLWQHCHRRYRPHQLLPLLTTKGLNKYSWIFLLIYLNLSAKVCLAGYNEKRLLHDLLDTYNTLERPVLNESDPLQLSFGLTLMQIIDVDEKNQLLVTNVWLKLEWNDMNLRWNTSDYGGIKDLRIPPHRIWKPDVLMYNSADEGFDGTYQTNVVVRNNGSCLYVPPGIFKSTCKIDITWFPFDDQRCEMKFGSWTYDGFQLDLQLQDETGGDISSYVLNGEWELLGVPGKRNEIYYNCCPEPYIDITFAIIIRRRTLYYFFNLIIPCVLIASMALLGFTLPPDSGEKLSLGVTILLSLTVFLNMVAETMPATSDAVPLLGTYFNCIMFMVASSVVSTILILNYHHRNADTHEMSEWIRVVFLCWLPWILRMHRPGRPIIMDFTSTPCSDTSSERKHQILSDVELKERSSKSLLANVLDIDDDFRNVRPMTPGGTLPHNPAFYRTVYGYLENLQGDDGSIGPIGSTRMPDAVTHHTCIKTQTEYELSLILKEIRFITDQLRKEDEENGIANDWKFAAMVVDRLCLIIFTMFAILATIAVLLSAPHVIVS
# Summary of the method: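 Native housefly (Musca domestica) brain nAChR preparation with [3H]IMI radioligand at 5 nM (Kd 5.4 nM). IC50 is the molar concentration inhibiting 50% of specific [3H]IMI binding, fitted by iterative nonlinear least-squares regression. Ki derived as IC50/(1 + [L]/Kd).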
# Musca domestica [3] = experiment: Insecticidal activity against Musca domestica (house fly) assessed as mortality at LD50 concentration intrathoracic injection in presence of cytochrome P450 inhibitor O-propyl O-(2-propynyl) phenylphosphonate; format: functional; summary of the method: as §1
structure (smiles),measurement,setting,value
O=C(/N=C1/N(CCCCCCCCN2CCN(Cc3ccc(Cl)nc3)/C2=N\C(=O)C(F)(F)F)CCN1Cc1ccc(Cl)nc1)C(F)(F)F,LD50,Musca domestica [1],> 1 mg/kg
same,Ki,[2],26000 nM
same,mortality,Musca domestica [3],0%
O=C(/N=C1/N(CCCCCCCN2CCN(Cc3ccc(Cl)nc3)/C2=N/C(=O)C(F)(F)F)CCN1Cc1ccc(Cl)nc1)C(F)(F)F,LD50,Musca domestica [1],> 1 mg/kg
same,Ki,[2],2900 nM
same,mortality,Musca domestica [3],0%
O=C(/N=C1/N(CCCCCCN2CCN(Cc3ccc(Cl)nc3)/C2=N/C(=O)C(F)(F)F)CCN1Cc1ccc(Cl)nc1)C(F)(F)F,LD50,Musca domestica [1],> 1 mg/kg
same,Ki,[2],26000 nM
same,mortality,Musca domestica [3],0%
CC(C)(CCN1CCN(Cc2ccc(Cl)nc2)/C1=N\[N+](=O)[O-])CCN1CCN(Cc2ccc(Cl)nc2)/C1=N\[N+](=O)[O-],LD50,Musca domestica [1],> 1 mg/kg
same,Ki,[2],1460 nM
same,mortality,Musca domestica [3],0%
O=C(CN1CCN(Cc2ccc(Cl)nc2)/C1=N\[N+](=O)[O-])OCCOC(=O)CN1CCN(Cc2ccc(Cl)nc2)/C1=N\[N+](=O)[O-],LD50,Musca domestica [1],> 1 mg/kg
same,Ki,[2],1550 nM
same,mortality,Musca domestica [3],0%
O=[N+]([O-])/N=C1/N(CCCOCCCN2CCN(Cc3ccc(Cl)nc3)/C2=N\[N+](=O)[O-])CCN1Cc1ccc(Cl)nc1,LD50,Musca domestica [1],> 1 mg/kg
same,Ki,[2],2660 nM
same,mortality,Musca domestica [3],0%
O=[N+]([O-])/N=C1/N(CCOCCN2CCN(Cc3ccc(Cl)nc3)/C2=N\[N+](=O)[O-])CCN1Cc1ccc(Cl)nc1,LD50,Musca domestica [1],> 1 mg/kg
same,Ki,[2],530 nM
same,mortality,Musca domestica [3],0%
O=[N+]([O-])/N=C1\N(Cc2ccc(Cl)nc2)CCN1Cc1ccc(CN2CCN(Cc3ccc(Cl)nc3)/C2=N\[N+](=O)[O-])s1,LD50,Musca domestica [1],1 mg/kg
same,Ki,[2],150 nM
O=[N+]([O-])/N=C1\N(Cc2ccc(Cl)nc2)CCN1Cc1ccc(CN2CCN(Cc3ccc(Cl)nc3)/C2=N\[N+](=O)[O-])o1,LD50,Musca domestica [1],0.14 mg/kg
same,Ki,[2],30 nM
O=[N+]([O-])/N=C1\N(Cc2ccc(Cl)nc2)CCN1Cc1cncc(CN2CCN(Cc3ccc(Cl)nc3)/C2=N\[N+](=O)[O-])c1,LD50,Musca domestica [1],> 1 mg/kg
same,Ki,[2],2300 nM
same,mortality,Musca domestica [3],10%
O=[N+]([O-])/N=C1\N(Cc2ccc(Cl)nc2)CCN1Cc1cccc(CN2CCN(Cc3ccc(Cl)nc3)/C2=N\[N+](=O)[O-])n1,LD50,Musca domestica [1],> 1 mg/kg
same,Ki,[2],5200 nM
same,mortality,Musca domestica [3],0%
O=[N+]([O-])/N=C1\N(Cc2ccc(Cl)nc2)CCN1Cc1ccccc1-c1ccccc1CN1CCN(Cc2ccc(Cl)nc2)/C1=N\[N+](=O)[O-],LD50,Musca domestica [1],> 1 mg/kg
same,Ki,[2],800 nM
same,mortality,Musca domestica [3],10%
O=[N+]([O-])/N=C1/N(Cc2ccc(Cc3ccc(CN4CCN(Cc5ccc(Cl)nc5)/C4=N\[N+](=O)[O-])cc3)cc2)CCN1Cc1ccc(Cl)nc1,LD50,Musca domestica [1],> 1 mg/kg
same,Ki,[2],17000 nM
same,mortality,Musca domestica [3],0%
O=[N+]([O-])/N=C1\N(Cc2ccc(Cl)nc2)CCN1Cc1cccc(CN2CCN(Cc3ccc(Cl)nc3)/C2=N\[N+](=O)[O-])c1,LD50,Musca domestica [1],> 1 mg/kg
same,Ki,[2],2770 nM
same,mortality,Musca domestica [3],0%
O=C(/N=C1/N(CCCCCN2CCN(Cc3ccc(Cl)nc3)/C2=N/C(=O)C(F)(F)F)CCN1Cc1ccc(Cl)nc1)C(F)(F)F,LD50,Musca domestica [1],> 1 mg/kg
same,Ki,[2],16000 nM
same,mortality,Musca domestica [3],0%
O=[N+]([O-])/N=C1/N(Cc2ccc(CN3CCN(Cc4ccc(Cl)nc4)/C3=N\[N+](=O)[O-])cc2)CCN1Cc1ccc(Cl)nc1,LD50,Musca domestica [1],> 1 mg/kg
same,Ki,[2],2270 nM
same,mortality,Musca domestica [3],0%
O=[N+]([O-])NC1=NCCN1Cc1ccc(Cl)nc1 [IMIDACLOPRID],LD50,Musca domestica [1],0.03 mg/kg
same,Ki,[2],4.6 nM
